Calls of active or inactive are those of the source. The calls are words filed in the database; no cut-off is given here.
Experiments:
Type in all cases: functional
[1] = Antioxidant activity against hydroperoxyl radical assessed as resorcinol equivalent by Briggs-Rauscher method
Method in brief: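 Briggs–Rauscher oscillating reaction run at acidic pH (ca. 2), using resorcinol as standard. Activity is expressed relative to resorcinol from the inhibitory phase of the oscillations.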

[2] = Antioxidant activity against ABTS radical assessed as trolox equivalent by TEAC assay
Method in brief: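 TEAC assay run at pH 7.4 against the ABTS radical cation. Trolox served as standard, with activity expressed relative to it.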

[3] = Antioxidant activity against hydroperoxyl radical assessed as inhibition time at 3.71 uM by Briggs-Rauscher method
Method in brief: (§1)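 Briggs–Rauscher oscillating reaction run under acidic conditions (pH ca. 2). Read-out is the inhibitory phase induced in the oscillations.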

[4] = Antioxidant activity against hydroperoxyl radical assessed as inhibition time at 3.34 uM by Briggs-Rauscher method; method in brief: as §1
[5] = Antioxidant activity against hydroperoxyl radical assessed as inhibition time at 2.97 uM by Briggs-Rauscher method; method in brief: as §1
[6] = Antioxidant activity against hydroperoxyl radical assessed as inhibition time at 2.25 uM by Briggs-Rauscher method; method in brief: as §1
[7] = Antioxidant activity against hydroperoxyl radical assessed as inhibition time at 1.48 uM by Briggs-Rauscher method; method in brief: as §1

COc1cc(C2(c3cc(OC)c(N)cc3OC)C(=O)Nc3ccccc32)c(OC)cc1N
Activity [1]: 1.28 µM
Activity [2]: 1.4 mM
TIME [3]: 0.296 h
TIME [4]: 0.269 h
TIME [5]: 0.24 h
TIME [6]: 0.216 h
TIME [7]: 0.154 h

COc1ccc(OC)c(NC(=O)C(=O)c2ccccc2NC(C)=O)c1
Activity [1]: inactive
Activity [2]: inactive
